pKi: −log10 of the molar value. Peptide text beside a SMILES is read from it. * marks the point of attachment. Cbz = O=C(OCc1ccccc1)*
Target: Proteasome
Assay: Inhibitory constant for the inactivation of the chymotrypsin like activity of proteasome from human red blood corpuscles was determined; call rule not given here
Format: subcellular
How it was run: (§1)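 Proteasome isolated from human erythrocytes by a previously described procedure. Its chymotrypsin-like activity was followed by hydrolysis of the fluorogenic substrate Suc-Leu-Leu-Val-Tyr-NHMec. Inhibition was treated as slow-binding, with a fast EI complex forming first and then isomerising to a tight EI*. Ki* was obtained from the final steady-state rates using a rearranged competitive-inhibition equation.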

Structure (SMILES) | pKi
CC(C)C[C@H](NC(=O)[C@H](C)NC(=O)OCc1ccccc1)C(=O)C=O | 5.41
CC(C)[C@H](NC(=O)OCc1ccccc1)C(=O)N[C@@H](Cc1ccccc1)C(=O)C=O | 5.69
CC(C)C[C@H](NC(=O)[C@H](CC(C)C)NC(=O)[C@@H](CC(C)C)NC(=O)c1ccccc1)C(=O)C=O | 8.43
CC(C)C[C@H](NC(=O)OCc1ccccc1)C(=O)N[C@@H](Cc1ccccc1)C(=O)C=O | 5.85
CC(C)C[C@H](NC(=O)[C@@H](CC(C)C)NC(=O)OCc1ccccc1)C(=O)N[C@@H](Cc1ccc(O)cc1)C(=O)C=O | 8.51
C[C@H](NC(=O)OCc1ccccc1)C(=O)N[C@@H](Cc1ccccc1)C(=O)C=O | 5.04
CC(C)C[C@@H](C=O)NC(=O)[C@H](CC(C)C)NC(=O)[C@H](CC(C)C)NC(=O)OCc1ccccc1 [MG-132] (Cbz-Leu-Leu-Leu-aldehyde) | 8.40

System: Proteasome
Assay: Inhibitory constant for the inactivation of the chymotrypsin like activity of proteasome from human red blood corpuscles was determined; NI means no inhibition
Format: subcellular
How it was run: as §1

Structure (SMILES) | Ki
CC(=O)N[C@@H](C(=O)N[C@@H](CC(C)C)C(=O)N[C@@H](CCCCN)C(=O)C=O)C(C)C | Not Active
O=CC(=O)[C@H](Cc1ccccc1)NC(=O)[C@@H]1CCCN1C(=O)OCc1ccccc1 | Not Active
CC(=O)N[C@@H](CCCN=C(N)N)C(=O)N[C@@H](CCCN=C(N)N)C(=O)C=O | Not Active

— ChEMBL document CHEMBL1130749, “Inhibitors of the chymotrypsin-like activity of proteasome based on di- and tri-peptidyl alpha-keto aldehydes (glyoxals)” (Bioorg Med Chem Lett, 1998)
